From ChEMBL document CHEMBL1129982, “Structure-activity relationships in a series of orally active gamma-hydroxy butenolide endothelin antagonists” (J Med Chem, 1997)

Legend:
[1] = target: T1, Endothelin receptor type B (Homo sapiens, UniProt P24530); experiment: Binding affinity against human cloned Endothelin B receptor expressed in CHO-K1 cells; type: cell-based
T1 sequence (P24530 whole entry): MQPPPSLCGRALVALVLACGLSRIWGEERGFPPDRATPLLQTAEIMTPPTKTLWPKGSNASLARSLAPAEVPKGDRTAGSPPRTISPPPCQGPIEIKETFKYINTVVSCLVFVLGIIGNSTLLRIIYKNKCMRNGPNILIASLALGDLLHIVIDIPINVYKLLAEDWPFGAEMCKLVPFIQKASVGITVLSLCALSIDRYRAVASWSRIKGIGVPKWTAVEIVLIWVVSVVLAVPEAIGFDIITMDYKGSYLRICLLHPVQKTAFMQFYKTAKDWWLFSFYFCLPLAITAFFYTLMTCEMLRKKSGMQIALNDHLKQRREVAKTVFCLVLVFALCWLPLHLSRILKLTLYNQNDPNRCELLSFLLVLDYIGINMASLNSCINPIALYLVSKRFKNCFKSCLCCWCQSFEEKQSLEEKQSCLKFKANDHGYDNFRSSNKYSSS
Method in brief: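 Radioligand binding to cloned human ETA (Ltk⁻ cells) and ETB (CHO-K1 cells) receptors. […] Selectivity expressed as ETB IC50/ETA IC50.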

[2] = target: T2, Endothelin-1 receptor (Homo sapiens, UniProt P25101); experiment: Binding affinity against human cloned endothelin A receptor expressed in LTK-cells; type: cell-based
T2 sequence (P25101 whole entry): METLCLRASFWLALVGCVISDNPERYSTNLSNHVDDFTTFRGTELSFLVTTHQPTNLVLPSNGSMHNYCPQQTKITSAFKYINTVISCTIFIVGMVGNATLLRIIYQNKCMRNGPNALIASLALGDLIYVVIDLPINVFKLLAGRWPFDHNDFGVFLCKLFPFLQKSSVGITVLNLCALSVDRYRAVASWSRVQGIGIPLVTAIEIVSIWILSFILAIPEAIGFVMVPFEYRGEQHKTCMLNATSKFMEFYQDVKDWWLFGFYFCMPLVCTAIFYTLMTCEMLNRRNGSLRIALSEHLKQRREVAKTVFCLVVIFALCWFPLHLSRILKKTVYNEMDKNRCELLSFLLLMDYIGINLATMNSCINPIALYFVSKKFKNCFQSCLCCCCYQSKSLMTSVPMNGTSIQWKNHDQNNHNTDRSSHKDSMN
Method in brief: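 Radioligand binding to cloned human ETA (Ltk⁻ cells) and ETB (CHO-K1 cells) receptors. Selectivity expressed as ETB IC50/ETA IC50.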

SMILES | IC50 [1] | IC50 [2]
COc1ccc(C2(O)OC(=O)C(c3ccc4c(c3)OCO4)=C2Cc2cc(OC)c3c(c2)OCO3)cc1 (stereo not given) | 16000 nM | 14 nM
COc1ccc(C2(O)OC(=O)C(c3ccc4c(c3)OCO4)=C2Cc2nccc3ccccc23)cc1 (stereo not given) | 3200 nM | 10 nM
COc1ccc(C2(O)OC(=O)C(c3ccc4c(c3)OCO4)=C2Cc2ccc(OC)c(C)c2)cc1 (stereo not given) | 1140 nM | –
COc1ccc(C2(O)OC(=O)C(c3ccc4c(c3)OCO4)=C2Cc2cccc(OC)c2OC)cc1 (stereo not given) | – | 11 nM
COc1ccc(C2(O)OC(=O)C(c3ccc4c(c3)OCO4)=C2Cc2cc(OC)cc(OC)c2)cc1 (stereo not given) | – | 1.7 nM
COc1ccc(C2(O)OC(=O)C(c3ccc4c(c3)OCO4)=C2CC2CCCCC2)cc1 (stereo not given) | 225 nM | 13 nM
COc1ccc(CC2=C(c3ccc(OC)cc3)C(=O)OC2(O)c2ccc(OC)cc2)cc1 (stereo not given) | 9000 nM | –
COc1ccc(C2(O)OC(=O)C(c3ccc4c(c3)OCO4)=C2Cc2ccc(S(C)(=O)=O)cc2)cc1 (stereo not given) | 3000 nM | 4 nM
COc1ccc(C2(O)OC(=O)C(c3ccc4c(c3)OCO4)=C2Cc2cccc(C(=O)O)c2)cc1 (stereo not given) | > 2500 nM | 50 nM
COc1ccc(C2(O)OC(=O)C(c3cccc(OC)c3)=C2Cc2ccccc2)cc1 (stereo not given) | 12000 nM | 90 nM
COC(=O)c1ccc(CC2=C(c3ccc4c(c3)OCO4)C(=O)OC2(O)c2ccc(OC)cc2)cc1 (stereo not given) | – | 11 nM
COc1ccc(C2(O)OC(=O)C(c3ccc4c(c3)OCO4)=C2Cc2ccc([N+](=O)[O-])cc2)cc1 (stereo not given) | 17000 nM | 800 nM
CSc1ccc(C2(O)OC(=O)C(c3ccc4c(c3)OCO4)=C2Cc2ccccc2)cc1 (stereo not given) | > 2500 nM | 170 nM
COc1ccc(C2(O)OC(=O)C(c3cc(OC)c(OC)c(OC)c3)=C2Cc2ccccc2)cc1 (stereo not given) | 1600 nM | 1300 nM
COc1ccc(C2(O)OC(=O)C(c3ccc4c(c3)OCO4)=C2Cc2ccccc2)cc1C (stereo not given) | – | 12 nM
COc1ccc(C2(O)OC(=O)C(c3ccc4c(c3)OCO4)=C2Cc2ccc3ccccc3c2)cc1 (stereo not given) | > 2500 nM | 14 nM
COc1ccc(C2OC(=O)C(c3ccc4c(c3)OCO4)=C2Cc2ccccc2)cc1 (stereo not given) | > 2500 nM | 700 nM
COc1ccc(C2(O)OC(=O)C(c3ccc4c(c3)OCO4)=C2Cc2cccc([N+](=O)[O-])c2)cc1 (stereo not given) | > 25000 nM | 70 nM
COc1ccc(C2(O)OC(=O)C(c3ccc4c(c3)OCO4)=C2Cc2ccc(-c3ccccc3)cc2)cc1 (stereo not given) | – | 200 nM
COc1ccc(C2(O)OC(=O)C(c3ccc(OC)cc3OC)=C2Cc2ccccc2)cc1 (stereo not given) | – | 300 nM
COc1ccc(C2(O)OC(=O)C(c3ccc4c(c3)OCO4)=C2Cc2ccc3c(c2)OCCO3)cc1 (stereo not given) | 1600 nM | 7.5 nM
O=C1OC(O)(c2ccc3c(c2)OCO3)C(Cc2ccccc2)=C1c1ccc2c(c1)OCO2 (stereo not given) | – | 19 nM
COC(=O)c1cccc(CC2=C(c3ccc4c(c3)OCO4)C(=O)OC2(O)c2ccc(OC)cc2)c1 (stereo not given) | – | 8.5 nM
COc1ccc(C2(O)OC(=O)C(c3cc(OC)c4c(c3)OCO4)=C2Cc2cc(OC)c(OC)c(OC)c2)cc1C (stereo not given) | 180 nM | –
COc1ccccc1C1(O)OC(=O)C(c2ccc3c(c2)OCO3)=C1Cc1ccccc1 (stereo not given) | > 2500 nM | 480 nM
COc1cc(C2(O)OC(=O)C(c3ccc4c(c3)OCO4)=C2Cc2ccccc2)cc(OC)c1OC (stereo not given) | 4500 nM | 25 nM
COc1ccc(C2(O)OC(=O)C(c3ccc4c(c3)OCO4)=C2Cc2cc(OC)ccc2OC)cc1 (stereo not given) | – | 2.1 nM
CC(C)Oc1ccc(C2(O)OC(=O)C(c3ccc4c(c3)OCO4)=C2Cc2ccccc2)cc1 (stereo not given) | 11000 nM | 1150 nM
COc1ccc(C2(O)OC(=O)C(c3ccc4c(c3)OCO4)=C2Cc2cc(OC)c(OC)cc2OC)cc1 (stereo not given) | – | 1.8 nM
